Inconclusive results are not listed. The source made the active and inactive calls.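 The calls were made as follows: active = active in every separate test run, each with half-maximal potency at or below twice its top valid dose; inconclusive = test runs disagree, or a flat partial drop, or poor fit; inactive = inactive in every test run, including signal rising instead.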
System: R4-3T3 NIH3T3 HSF-1 GFP / Tet-On RFP fluorescence, 48 h
Assay: decrease of heat-induced HSF-1 GFP reporter, dose response, NIH3T3 R4-3T3 cells, GFP/RFP, dry powder (AID 602269)
Conditions: not given
How it was run: (§1)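 Technique: bottom-read fluorescence, GFP ex 485/em 535 nm, RFP ex 550/em 595 nm / Test system: engineered NIH3T3 cells, HSF-1 GFP plus doxycycline-inducible RFP / Control set: Didemnin B 400 nM as positive control / Times: 2 h 42 °C shock, then 48 h 37 °C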

SMILES	AC50 [µM]
Oc1ccc(Br)cc1/C=N/Nc1ccccn1	0.994
CC1=NNC(=O)/C1=C\c1cn(-c2ccccc2)nc1-c1ccc(Cl)cc1	1.27
O=C(CCl)N1CCCC1c1ccc2c(c1)OCCO2 (stereo unspecified)	1.18
O=C1C=C(NCCN2CCOCC2)C(=O)c2cnccc21	2.28
CC(C)(C)C(=O)NC(=S)NNC(=O)c1sc2ccccc2c1Cl	4.55

System: not listed separately
Assay: as above
Conditions: R4-3T3 NIH3T3 HSF-1 GFP / Tet-On RFP fluorescence, 48 h; at 26 µM (top of the series)
How it was run: as §1

SMILES	activity change, negative = inhibition
CCc1ccc(NC(=O)C2C3CCC(O3)C2C(=O)O)cc1 (stereo unspecified)	-14.3% (inactive)

From PubChem BioAssay AID602269 (Broad Institute, 2012)
